Test [1] relates to Shaker K+ channels. The conditions noted are these: 50 mV, ref Murrell-Lagnado and Aldrich, 1993; cited from earlier work.
Test [2] deals with T1, inactivation-deficient hNav1.5-CW mutant Na+ channels (Homo sapiens, UniProt Q14524, A410W/L409C). Nature of the test: On and off rates of β4_154–167 binding at 50 mV. The test is classed as cell-based. The method, boiled down: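 HEK293t cells transiently co-expressing inactivation-deficient hNav1.5-CW with rat β1, whole-cell clamp at 22–24°C, holding −140 mV. Peptide was included in the pipette solution (NaF/NaCl/EGTA/HEPES, pH 7.2) at 25–250 μM. The time-dependent block at 50 mV was fitted single-exponentially. 1/τ was plotted against concentration and fitted by linear regression: slope gave kon, intercept gave koff; n = 5.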

For test [3], the target named is T2, hNav1.5-CW inactivation-deficient mutant Na+ channels (Homo sapiens, UniProt Q14524, A410W/L409C). The test can be described thus: Use-dependent block during repetitive pulses. The settings on record: for use-dependent block of peak currents, 20 ms pulses: β4_154–167 n = 6, acetyl-KIFMK-amide n = 5. The test is classed as cell-based.
Test [4] deals with Na+ channels in dissociated neurons. The settings on record: ref Grieco and Raman, 2004; cited from earlier work.
For test [5], the system named is BTX-modified wild-type hNav1.5 Na+ channels. Nature of the test: Time-dependent block of BTX-modified wild-type Na+ currents. The conditions noted are these: 4 μM BTX; acetyl-KIFMK-amide 2 mM, β4_154–167 1 mM, after 2,000 pulses. The test is classed as cell-based. The gist of the method: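 Channels were modified by 4 μM BTX (final, from 0.5 mM DMSO stock) in the pipette, which also held either 2 mM acetyl-KIFMK-amide or 1 mM peptide. Cells were held at −140 mV and depolarized to 50 mV. The maintained-to-peak current ratio at 50 mV was measured. Five to six cells.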

For test [6], the target named is T3, inactivation-deficient hNav1.5-L409C/A410W (hNav1.5-CW) Na+ channels (Homo sapiens, UniProt Q14524, A410W/L409C). The settings on record: ref Eaholtz et al., 1994; Tang et al., 1996; Wang and Wang, 2005; cited from earlier work.
The subject of test [7] is inactivation-deficient rNav1.2 Na+ channels. The conditions noted are these: ref Eaholtz et al., 1994; Tang et al., 1996; Wang and Wang, 2005; cited from earlier work.
Test [8] has as its target T3, inactivation-deficient hNav1.5-L409C/A410W (hNav1.5-CW) Na+ channels. It is filed as cell-based. The conditions noted are these: intracellular peptide, 50 mV; 25–250 μM for β4_154–167. The method, boiled down: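 Transiently transfected HEK293t cells (calcium phosphate; CD8 bead selection; used 1–4 d) expressing hNav1.5-L409C/A410W with rat β1. Peptide at 25–250 μM was dialysed via the pipette. Whole-cell currents were recorded at 50 mV from −140 mV holding, at 22–24°C. Decay was fitted with a single exponential. Steady-state block was taken ∼30 min after break-in.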

The target in test [9] is T1, inactivation-deficient hNav1.5-CW mutant Na+ channels. Nature of the test: Resurgent Na+ currents near the activation threshold. It is filed as cell-based. The conditions noted are these: 2 mM in pipette, −80 to −20 mV, five cells. The gist of the method: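 Whole-cell recording at room temperature (22–24°C) from transfected HEK293t cells expressing hNav1.5-CW plus rat β1, with 2 mM acetyl-peptide in the internal solution. After the test pulse, tail currents were recorded at −80 to −20 mV in 20-mV steps. Bath: 65 mM NaCl, 85 mM choline Cl, 2 mM CaCl2, 10 mM HEPES, pH 7.4. Five cells.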

Test [10] deals with hNav1.5-CW/F1760K mutant Na+ channels (Homo sapiens, UniProt Q14524, A410W/F1760K/L409C). The conditions noted are these: ref Wang and Wang, cited from earlier work.
Test [11] deals with T2, hNav1.5-CW inactivation-deficient mutant Na+ channels. The test can be described thus: Unblocking upon repolarization, two-pulse protocol. The test is classed as cell-based. The conditions noted are these: 2 mM in pipette. The gist of the method:
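Whole-cell hNav1.5-CW currents were recorded in HEK293t cells at room temperature with 2 mM peptide in the pipette. A two-pulse protocol with a 10-ms interpulse interval was used. Peak current amplitude at the second pulse was compared with that at the first.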

Test [12] deals with voltage-gated Na+ channels. The conditions noted are these: ref Catterall, 1980; Wang and Wang, 2003; Strichartz, et al., 1987; cited from earlier work.
Where [13] appears, read: 2 mM in pipette, 50 mV/20 ms at 1 Hz.

We go through five substances from publication PMC2151501 (The Journal of General Physiology, 2006).

Entries after “also recorded” stand apart in the source; their conditions may differ. No end group written: not given here.

One may read the koff as the rate constant with which the complex falls apart. For orientation: kon means the rate constant with which the complex forms.

Regarding “ShB peptide: the first 20 amino acids on the NH2 terminus of the Shaker channel (MAAVAGLYGLGEDRQHRKKQ; UniProt P08510 1-20, looked up, fragment)”, the koff in test [1] is 13.8 s⁻¹.
As for KKLITFILKKTREK [β4_154–167], the koff in test [2] (read-out: off rate (koff) of binding) amounted to 49.1 s⁻¹. The kon in [2] (read-out: on rate (kon) of binding) stood at 1.01e+07 M⁻¹ s⁻¹. Also, in test [3] (setting [13]), the “use-dependent block of peak currents, 20 ms pulses” value worked out at 2.9 ± 1.6%.
For β-pompilidotoxin, the “effect on fast inactivation gating (in words)” value in [4] was “slowed the fast inactivation gating considerably”.
For the substance acetyl-KIFMK-amide, in [5], the “block of BTX-modified open Na+ channels (in words)” value was “resistant to β4_154–167 and acetyl-KIFMK-amide block; also recorded: little time-dependent block was found”. The “restoration of fast inactivation, inactivation-deficient hNav1.5 (in words)” value in test [6] is listed as “can restore fast inactivation”. Also, the “restoration of fast inactivation, rNav1.2 (in words)” value in test [7] is “can restore fast inactivation”. Further, the “time-dependent block of inactivation-deficient Na+ currents (in words)” value in test [8] was “restored the fast inactivation phenotype in hNav1.5 inactivation-deficient Na^+ channels”. In addition, in test [9], the “resurgent tail currents near activation threshold (in words), acetyl-KIFMK-amide” value is “elicited robust resurgent currents”. Further, in test [3] (setting [13]), the “additional use-dependent block on outward peak and inward tail currents” value is reported as around 65%; the “tail current decay relative to β4_154–167” value is “four times faster”; the “use-dependent block of peak currents, 20 ms pulses” value was found to be 62.4 ± 3.1%. Also, the “use-dependent block, 3 ms pulses” value in [3] (2 mM in pipette, repetitive pulses, 3 ms, n = 5) was found to be 28.5 ± 0.4%. Also, in [3] (50 mV for 1 ms at 1 Hz, n = 5), the “fitted τ of use-dependent block, 1 ms pulses” value is reported as 27.1 pulses and the “use-dependent block, 1 ms pulses” value was determined as 15.5 ± 0.4%. Moreover, the “fitted τ of use-dependent block, 3 ms pulses” value in test [3] (repetitive pulses, 3 ms, n = 5) was 14.5 pulses. Also, in test [10] (hNav1.5-F1760K, 2005), the “effect of hNav1.5-F1760K on time-dependent block (in words)” value was “hinders its time-dependent block” and the “effect of hNav1.5-F1760K on use-dependent block (in words)” value is recorded as “abolishes the use-dependent block”. Besides, the “tail current decay τ, short test pulse” value in test [11] (short test pulse, n = 6) is 0.23 ± 0.02 ms. Also, the “unblocking upon repolarization (in words)” value in test [11] (−140 mV, two-pulse protocol, 10-ms interval, six cells) is given as “also occurred rapidly”.
Consider Batrachotoxin [BTX], for which, in [12], the “effect of BTX on voltage-gated Na+ channels (in words)” value was “eliminates the fast inactivation of voltage-gated Na^+ channels”. In test [10] (2003), the “sensitivity of hNav1.5-CW/F1760K to BTX (in words)” value is “BTX-resistant”.
